Calls of active or inactive are those of the source. The calls are words filed in the database; no cut-off is given here.
Experiments:
Mus musculus [1] = assay: Antiinflammatory activity in C57BL/6 mouse assessed as reduction in IL1-beta release in peritoneal cavity at 10 mg/kg, sc dosed 30 mins prior mBSA challenge measured after 3 hrs post mBSA challenge by ELISA
Mus musculus [2] = assay: Antiinflammatory activity in specific-pathogen free C57BL/6 mouse assessed as reduction in LPS-induced neutrophil migration in peritoneal activity at 10 mg/kg, sc dosed 15 mins prior LPS challenge measured after 6 hrs post LPS challenge by optical microscopic analysis; type: functional, organism-based
In short: (§1)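 Wild-type C57BL/6 or iNOS−/− male mice dosed sc (10 mg/kg), then ip LPS (300 ng/cavity) 15 min later. Killed at 6 h; peritoneal cavity washed. Total and differential cell counts done. Mean ± SEM, n = 4−5, Tukey's test.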

Mus musculus [3] = assay: Antiinflammatory activity in iNOS-/- mouse assessed as reduction in LPS-induced neutrophil migration in peritoneal activity at 10 mg/kg, sc dosed 15 mins prior LPS challenge measured after 6 hrs post LPS challenge by optical microscopic analysis; type: functional, organism-based
In short: as §1

Mus musculus [4] = assay: Antiinflammatory activity in C57BL/6 mouse assessed as reduction in LPS-induced leukocyte adhesion in mesenteric venules at 10 mg/kg, sc dosed 30 mins prior LPS-challenge measured after 2 to 4 hrs post LPS challenge by intravital microscopy; type: functional, organism-based
In short: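 Mice dosed sc 30 min before ip LPS (300 ng/cavity). Animals anesthetized 2 or 4 h after the stimulus and mesentery exposed on a 37 °C thermostatted plate. Post-capillary venules of 10−18 μm diameter imaged. Rolling leukocytes counted over 10 min; cells stationary >30 s scored adherent. Five fields per animal. Mean ± SEM, n = 4−5.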

Neutrophil [5] = assay: Induction of apoptosis in mouse bone marrow neutrophils assessed as necrotic cells at 10 uM measured after 4 hrs by Annexin V-FITC/propidium iodide staining-based flow cytometry (reference value: 0.898 %); type: cell-based
[6] = Induction of apoptosis in mouse bone marrow macrophages assessed as viable cells at 10 uM measured after 4 hrs by Annexin V-FITC/propidium iodide staining-based flow cytometry (reference value: 92 %); type: cell-based, BMDM; details: read-out: Activity
Neutrophil [7] = assay: Reduction of calcium influx in LTB4-induced mouse bone marrow neutrophils at 10 uM measured after 30 mins by Fluo 3-AM dye-based analysis; type: functional, cell-based
In short: (§2)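 Bone marrow neutrophils (1 × 10^6/mL) loaded with Fluo 3-AM for 40 min at 37 °C, 5% CO2, then incubated 30 min with 10 μM. Plated at 2 × 10^5 cells/well. CXCL2/MIP-2 (30 ng/mL) or LTB4 added automatically in a FlexStation 3 microplate reader and calcium influx fluorescence recorded.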

[8] = Induction of apoptosis in mouse bone marrow macrophages assessed as early apoptotic cells at 10 uM measured after 4 hrs by Annexin V-FITC/propidium iodide staining-based flow cytometry (reference value: 5.03 %); type: cell-based; details: bmdm
Mus musculus [9] = assay: Antiinflammatory activity in C57BL/6 mouse assessed as reduction in mBSA-induced neutrophil migration in peritoneal activity at 1 to 10 mg/kg, sc dosed 21 days after immunization 15 mins prior to mBSA challenge measured after 6 hrs post mBSA challenge using Neubauer chamber by cell counting method
[10] = Induction of apoptosis in mouse bone marrow macrophages assessed as late apoptotic cells at 10 uM measured after 4 hrs by Annexin V-FITC/propidium iodide staining-based flow cytometry (reference value: 2.29 %); type: cell-based; details: bmdm
Mus musculus [11] = assay: Antiinflammatory activity in C57BL/6 mouse assessed as reduction in LPS-induced neutrophil migration in peritoneal activity at 1 to 10 mg/kg, sc dosed 30 mins prior LPS challenge measured after 6 hrs post LPS challenge using Neubauer chamber by optical microscopic analysis; type: functional, organism-based
In short: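 Male SPF C57BL/6 mice (20−22 g) dosed sc (1, 3 or 10 mg/kg) 30 min before ip LPS (300 ng/cavity). Killed at 6 h; cavity washed with 3 mL PBS/1 mM EDTA. Total cells counted in a Neubauer chamber; differential count of 100 cells on Panotic-stained cytospins at 1000×. Neutrophils per cavity, mean ± SEM, n = 4−5.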

Neutrophil [12] = assay: Effect on CXCR2 expression in mouse bone marrow neutrophils at 10 uM measured after 1.5 hrs by flow cytometric analysis; type: functional, cell-based
In short: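 Percoll-isolated (72%/65%) bone marrow neutrophils (1 × 10^6 cells/mL, ~95% pure) incubated 1.5 h with 10 μM. Stained 20 min at 4 °C with APC-anti-Ly6G (1:200) and PE-anti-CXCR2 (1:50). Fixed in PBS/2% formaldehyde; two-color flow cytometry. Mean ± SEM, n = 3−4.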

Neutrophil [13] = assay: Induction of apoptosis in mouse bone marrow neutrophils assessed as late apoptotic cells at 10 uM measured after 4 hrs by Annexin V-FITC/propidium iodide staining-based flow cytometry (reference value: 4.8 %); type: cell-based
Mus musculus [14] = assay: Antiinflammatory activity in C57BL/6 mouse assessed as reduction in CXCL1/KC release in peritoneal cavity at 10 mg/kg, sc dosed 30 mins prior mBSA challenge measured after 3 hrs post mBSA challenge by ELISA; type: functional, organism-based
In short: (§3)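 Male SPF C57BL/6 mice (20−22 g) given sc vehicle or test agent 30 min before ip LPS (300 ng/cavity, in saline) or mBSA (30 μg/cavity) in mBSA-immunized mice. Peritoneal fluid collected after 1.5 or 3 h. TNF-α, IL-1β, CXCL1/KC and CXCL2/MIP-2 measured by ELISA, expressed as pg/mL. Mean ± SEM, n = 4−5, Tukey's test.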

BMDM [15] = assay: Antiinflammatory activity in LPS-stimulated mouse bone marrow macrophages assessed as reduction in CXCL2/MIP-2 release at 1 to 10 uM pre-incubated for 30 mins prior LPS challenge measured after 4 hrs by ELISA; type: functional, cell-based
In short: (§4)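 Femur/tibia bone marrow cells differentiated 7 days at 37 °C, 5% CO2 in RPMI with 10% FBS, penicillin, L-glutamine and 20% L929 supernatant. Macrophages seeded at 2 × 10^5/well and adhered 2 h. Pre-treated 30 min (1, 3 or 10 μM), then LPS 10 ng/mL for 4 h. Supernatant CXCL1/KC and CXCL2/MIP-2 measured by ELISA (pg/mL).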

Mus musculus [16] = assay: Antiinflammatory activity in C57BL/6 mouse assessed as reduction in CXCL2/MIP-2 release in peritoneal cavity at 10 mg/kg, sc dosed 30 mins prior mBSA challenge measured after 3 hrs post mBSA challenge by ELISA; type: functional, organism-based
In short: as §3

[17] = Induction of apoptosis in mouse bone marrow macrophages assessed as necrotic cells at 10 uM measured after 4 hrs by Annexin V-FITC/propidium iodide staining-based flow cytometry (reference value: 0.69 %); type: cell-based; details: bmdm
Mus musculus [18] = species on record: Mus musculus; assay: Reduction in LTB4-induced chemotaxis in mouse bone marrow neutrophils at 3 and 10 uM pre-treated for 30 mins prior LTB4-challenge measured after 60 mins using Boyden's chamber by chemotaxis assay; type: functional
In short: (§5)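 Percoll-isolated bone marrow neutrophils (1 × 10^6 cells/mL) pre-incubated 30 min at 37 °C, 5% CO2 (1, 3 or 10 μM). Boyden chamber with 5-μm membrane; CXCL2/MIP-2 30 ng/mL or LTB4 in 0.01% RPMI-BSA as chemoattractant, RPMI-BSA as negative control. Migration 60 min. Panotic-stained cells averaged over 5 fields at 1000×; triplicate, n = 3−4.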

Neutrophil [19] = assay: Reduction of calcium influx in CXCL2/MIP2-induced mouse bone marrow neutrophils at 10 uM measured after 30 mins by Fluo 3-AM dye-based analysis; type: functional, cell-based
In short: as §2

Mus musculus [20] = assay: Antiinflammatory activity in C57BL/6 mouse assessed as reduction in CXCL2/MIP-2 release in peritoneal cavity at 10 mg/kg, sc dosed 30 mins prior LPS challenge measured after 3 hrs post LPS challenge by ELISA; type: functional, organism-based
In short: as §3

Mus musculus [21] = assay: Antiinflammatory activity in C57BL/6 mouse assessed as reduction in TNFalpha release in peritoneal cavity at 10 mg/kg, sc dosed 30 mins prior LPS challenge measured after 1.5 hrs post LPS challenge by ELISA
Neutrophil [22] = assay: Reduction in CXCL2/MIP2-induced chemotaxis in mouse bone marrow neutrophils at 3 and 10 uM pre-treated for 30 mins prior CXCL2/MIP2-challenge measured after 60 mins using Boyden's chamber by chemotaxis assay; type: functional, cell-based
In short: as §5

BMDM [23] = assay: Antiinflammatory activity in LPS-stimulated mouse bone marrow macrophages assessed as reduction in CXCL1/KC release at 1 to 10 uM pre-incubated for 30 mins prior LPS challenge measured after 4 hrs by ELISA; type: functional, cell-based
In short: as §4

Mus musculus [24] = assay: Antiinflammatory activity in C57BL/6 mouse assessed as reduction in LPS-induced leukocyte rolling in mesenteric venules at 10 mg/kg, dosed 30 mins prior LPS-challenge measured by intravital microscopy
Neutrophil [25] = assay: Induction of apoptosis in mouse bone marrow neutrophils assessed as early apoptotic cells at 10 uM measured after 4 hrs by Annexin V-FITC/propidium iodide staining-based flow cytometry (reference value: 3.49 %); type: cell-based
Mus musculus [26] = assay: Antiinflammatory activity in C57BL/6 mouse assessed as reduction in CXCL1/KC release in peritoneal cavity at 10 mg/kg, sc dosed 30 mins prior LPS challenge measured after 3 hrs post LPS challenge by ELISA; type: functional, organism-based
In short: as §3

[27] = Induction of apoptosis in mouse bone marrow neutrophils assessed as viable cells at 10 uM measured after 4 hrs by Annexin V-FITC/propidium iodide staining-based flow cytometry (reference value: 90.8 %); type: cell-based, Neutrophil; details: read-out: Activity

## COc1ccc([C@H]2COc3cc(O)ccc3C2)c(O)c1
Mus musculus [1]
  Activity: inactive
Mus musculus [2]
  Activity: Active
Mus musculus [3]
  Activity: Active
Mus musculus [4]
  Activity: Active
Neutrophil [5]
  Activity: 0.546%
[6]
  viability at 4 h, 10 µM: 89%
Neutrophil [7]
  Activity: Active
[8]
  Activity: 6.62%
Mus musculus [9]
  Activity: Active
[10]
  Activity: 3.35%
Mus musculus [11]
  Activity: Active
Neutrophil [12]
  Activity: inactive
Neutrophil [13]
  Activity: 2.72%
Mus musculus [14]
  Activity: Active
BMDM [15]
  Activity: Active
Mus musculus [16]
  Activity: Active
[17]
  Activity: 1.03%
Mus musculus [18]
  Activity: Active
Neutrophil [19]
  Activity: Active
Mus musculus [20]
  Activity: Active
Mus musculus [21]
  Activity: inactive
Neutrophil [22]
  Activity: Active
BMDM [23]
  Activity: Active
Mus musculus [24]
  Activity: Active
Neutrophil [25]
  Activity: 2.93%
Mus musculus [26]
  Activity: Active
[27]
  viability at 4 h, 10 µM: 93.8%

Source: ChEMBL document CHEMBL4477169, “Vestitol Isolated from Brazilian Red Propolis Inhibits Neutrophils Migration in the Inflammatory Process: Elucidation of the Mechanism of Action” (J Nat Prod, 2016)
